According to ChEMBL document CHEMBL4321868, “Scaffold Simplification Strategy Leads to a Novel Generation of Dual Human Immunodeficiency Virus and Enterovirus-A71 Entry Inhibitors” (J Med Chem, 2020):
Active and inactive are the calls of the source. The rule behind the calls is not given here.

Columns and labels:
[1] = test system: Enterovirus A71; experiment: Antiviral activity against Enterovirus A 71 BrCr infected in human RD cells assessed as reduction in viral RNA level at 20 uM preincubated for 1 hr followed by viral infection and measured 8 hrs post-infection by RT-qPCR analysis relative to control; type: functional, strain BRCR; design: scale not given: the % may be the effect or the level left
In short: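 RD cells grown to confluence; compound at 20 μM in 2% FBS medium added 1 h before or 1, 2, 4 h after EV-A71 BrCr infection (MOI 1). Pirodavir 20 μM as entry-inhibitor reference; infected untreated cells as controls. At 8 h post-infection, intracellular RNA isolated and viral RNA quantified by RT-qPCR.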

[2] = Selectivity index, ratio of CC50 for human RD cells to EC50 for Enterovirus A71 BrCr infected in human RD cells; type: toxicity, cell-based; conditions: read-out: Ratio CC50/EC50
In short: (§1)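 RD cells seeded in 96-well plates; next day serial compound dilutions plus virus at low MOI added. Incubation at 37 °C, 5% CO₂ until full CPE in untreated infected controls (3 days). CC50 from uninfected treated cells in the same setup; SI = CC50/EC50.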

[3] = test system: Enterovirus A71; experiment: Antiviral activity against Enterovirus A 71 BrCr infected in human RD cells assessed as reduction in virus-induced cytopathic effect preincubated for 1 day followed by viral infection and measured after 3 days by MTS/PMS method; type: functional, organism-based; conditions: strain BRCR
In short: as §1, with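 “days). Viability read by MTS/PMS; EC50 as 50% inhibition of virus-induced death from dose-response curves.” for “days).”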

[4] = test system: Enterovirus A71; experiment: Antiviral activity against Enterovirus A 71 BrCr infected in human RD cells assessed as reduction in viral RNA level at 20 uM administered at onset of infection measured 8 hrs post-infection by RT-qPCR analysis relative to control; type: functional, strain BRCR; design: scale not given: the % may be the effect or the level left
[5] = Selectivity index, ratio of CC50 for human MT4 cells to EC50 for HIV1 NL4.3 infected in human MT4 cells; type: toxicity, cell-based; conditions: read-out: Ratio CC50/EC50
In short: (§2)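 MT-4 cells (RPMI-1640, 10% FCS, 1% L-glutamine) pre-incubated 30 min at 37 °C with compound, then infected with HIV-1 NL4.3 or HIV-2 ROD according to stock TCID50. After 5 days, CPE scored microscopically and viability read by MTS/PES at A490 to derive EC50; cytotoxicity measured by MTS/PES at 5 days in the same cells. SI = CC50/EC50. Mean ± S.D. of at least 3 experiments.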

[6] = test system: Enterovirus A71; experiment: Antiviral activity against Enterovirus A71 genotype B5 TW/70902/08 infected in human RD cells assessed as reduction in virus-induced cytopathic effect preincubated for 1 day followed by viral infection and measured after 3 days by MTS/PMS method; type: functional, organism-based; conditions: Enterovirus A, genotype B5 TW/70902/08, RD; in short: as §1
[7] = test system: Enterovirus A71; experiment: Antiviral activity against Enterovirus A71 genotype C4 TW/1956/05 infected in human RD cells assessed as reduction in virus-induced cytopathic effect preincubated for 1 day followed by viral infection and measured after 3 days by MTS/PMS method; type: functional, organism-based; conditions: Enterovirus A, genotype C4 TW/1956/05, RD; in short: as §1
[8] = test system: Human immunodeficiency virus 1; experiment: Antiviral activity against HIV1 NL4.3 infected in human MT4 cells assessed as reduction in virus-induced cytopathic effect preincubated for 30 mins followed by viral infection and measured after 5 days by MTS assay; type: functional, organism-based; conditions: Human immunodeficiency virus 1, NL4.3, MT4
[9] = test system: Enterovirus A71; experiment: Antiviral activity against Enterovirus A71 genotype C2 H08300 461812 infected in human RD cells assessed as reduction in virus-induced cytopathic effect preincubated for 1 day followed by viral infection and measured after 3 days by MTS/PMS method; type: functional, organism-based; conditions: Enterovirus A, genotype C2 H08300 461812, RD; in short: as §1
[10] = test system: RD; experiment: Cytotoxicity against human RD cells assessed as induction of cell morphological changes; type: cell-based
[11] = test system: RD; experiment: Cytotoxicity against human RD cells assessed as adverse effect on cell; type: cell-based
[12] = Cytotoxicity against human MT4 cells assessed as reduction in cell viability measured after 5 days by MTS/PES assay; type: cell-based; in short: as §2
[13] = test system: Enterovirus A71; experiment: Antiviral activity against Enterovirus A 71 BrCr infected in human RD cells assessed as reduction in virus-induced cell death preincubated for 1 day followed by viral infection and measured after 3 days by microscopic analysis; type: functional, strain BRCR; design: scale not given: the % may be the effect or the level left
In short: (§3)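 RD cells were seeded in 96-well plates and infected the next day at low MOI, with serial compound dilutions added at the same time. Plates were incubated at 37 °C, 5% CO2 for 3 days, until untreated infected controls died. Cell death was quantified by MTS/PMS and EC50 calculated from dose-response curves. Values come from more than 2 dose-response curves across more than 1 experiment, with microscopic quality control.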

[14] = test system: Enterovirus A71; experiment: Antiviral activity against Enterovirus A71 genotype C2 H08300 461812 infected in human RD cells assessed as reduction in virus-induced cell death preincubated for 1 day followed by viral infection and measured after 3 days by microscopic analysis; type: functional; design: scale not given: the % may be the effect or the level left; in short: as §3
[15] = test system: Enterovirus A71; experiment: Antiviral activity against Enterovirus A71 genotype B5 TW/70902/08 infected in human RD cells assessed as reduction in virus-induced cell death preincubated for 1 day followed by viral infection and measured after 3 days by […]; type: functional; design: scale not given: the % may be the effect or the level left; in short: as §3
[16] = test system: Enterovirus A71; experiment: Antiviral activity against Enterovirus A71 genotype C4 TW/1956/05 infected in human RD cells assessed as reduction in virus-induced cell death preincubated for 1 day followed by viral infection and measured after 3 days by microscopic analysis; type: functional; design: scale not given: the % may be the effect or the level left; in short: as §3
[17] = Selectivity index, ratio of CC50 for human MT4 cells to EC50 for HIV-1 NL4.3 infected in human MT4 cells
[18] = test system: Enterovirus A71; experiment: Antiviral activity against Enterovirus A 71 BrCr harboring VP1 S184T mutant infected in human RD cells assessed as reduction in virus-induced cytopathic effect preincubated for 1 day followed by viral infection and measured after 3 days by MTS/PMS method; type: functional, organism-based, strain BRCR
[19] = test system: Enterovirus A71; experiment: Antiviral activity against Enterovirus A 71 BrCr harboring VP1 P246S mutant infected in human RD cells assessed as reduction in virus-induced cytopathic effect preincubated for 1 day followed by viral infection and measured after 3 days by MTS/PMS method; type: functional, organism-based, strain BRCR
[20] = test system: Enterovirus A71; experiment: Antiviral activity against Enterovirus A71 genotype B2 11316 infected in human RD cells assessed as reduction in virus-induced cytopathic effect preincubated for 1 day followed by viral infection and measured after 3 days by MTS/PMS method; type: functional, organism-based; conditions: Enterovirus A, genotype B2 11316, RD; in short: as §1
[21] = test system: Enterovirus A71; experiment: Antiviral activity against Enterovirus A 71 BrCr harboring VP1 S184T/P246S mutant infected in human RD cells assessed as reduction in virus-induced cytopathic effect preincubated for 1 day followed by viral infection and measured after 3 days by MTS/PMS method; type: functional, organism-based, strain BRCR
[22] = test system: Enterovirus A71; experiment: Antiviral activity against Enterovirus A71 genotype B2 11316 infected in human RD cells assessed as reduction in virus-induced cell death preincubated for 1 day followed by viral infection and measured after 3 days by microscopic analysis; type: functional; design: scale not given: the % may be the effect or the level left; in short: as §3
[23] = test system: Human immunodeficiency virus 2; experiment: Antiviral activity against HIV-2 ROD infected in human MT4 cells assessed as reduction in virus-induced cytopathic effect preincubated for 30 mins followed by viral infection and measured after 5 days by MTS assay; conditions: Human immunodeficiency virus 2, ISOLATE ROD
[24] = Selectivity ratio of EC50 for Enterovirus A 71 BrCr infected in human RD cells to EC50 for Enterovirus A 71 genotype B2 11316 infected in human RD cells; type: functional
[25] = Selectivity ratio of EC50 for Enterovirus A 71 BrCr infected in human RD cells to EC50 for Enterovirus A 71 genotype C4 TW/1956/05 infected in human RD cells; type: functional
[26] = biological target: Human immunodeficiency virus type 1 reverse transcriptase (Human immunodeficiency virus 1) (UniProt Q72547); conditions: 3B, MT4, 12 uM
[27] = test system: HeLa; experiment: Binding affinity to capsid protein VP1 five fold axis in Enterovirus A71 genotype B2 11316 infected in human HeLa cells at 20 uM measured after 1 hr by cryo-electron microscopic analysis; type: cell-based
[28] = biological target: Envelope glycoprotein gp160 (Human immunodeficiency virus 1) (UniProt Q6QLK5); experiment: Binding affinity to recombinant HIV1 3B gp120 by SPR analysis
Envelope glycoprotein gp160 (Human immunodeficiency virus 1), sequence (Q6QLK5 1-814): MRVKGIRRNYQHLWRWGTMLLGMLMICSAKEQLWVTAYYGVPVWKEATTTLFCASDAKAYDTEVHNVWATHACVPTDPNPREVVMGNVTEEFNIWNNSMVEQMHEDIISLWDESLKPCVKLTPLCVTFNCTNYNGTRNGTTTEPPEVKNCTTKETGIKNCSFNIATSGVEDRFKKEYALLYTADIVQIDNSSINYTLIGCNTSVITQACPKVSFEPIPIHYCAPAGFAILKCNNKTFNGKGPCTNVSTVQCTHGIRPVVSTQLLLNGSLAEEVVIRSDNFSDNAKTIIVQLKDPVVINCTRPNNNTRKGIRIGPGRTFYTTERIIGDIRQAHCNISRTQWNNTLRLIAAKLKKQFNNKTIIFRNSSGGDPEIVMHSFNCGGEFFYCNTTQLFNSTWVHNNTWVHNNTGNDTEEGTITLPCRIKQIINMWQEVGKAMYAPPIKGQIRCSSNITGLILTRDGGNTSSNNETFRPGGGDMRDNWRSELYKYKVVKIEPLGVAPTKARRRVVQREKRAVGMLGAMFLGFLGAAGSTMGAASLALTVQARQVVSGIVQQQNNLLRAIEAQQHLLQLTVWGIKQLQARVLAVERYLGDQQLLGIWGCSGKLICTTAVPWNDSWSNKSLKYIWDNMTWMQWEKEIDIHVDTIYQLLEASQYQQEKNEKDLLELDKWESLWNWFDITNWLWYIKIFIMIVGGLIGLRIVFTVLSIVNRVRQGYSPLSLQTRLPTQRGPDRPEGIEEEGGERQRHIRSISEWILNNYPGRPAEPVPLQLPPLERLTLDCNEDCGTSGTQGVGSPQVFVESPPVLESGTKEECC

[29] = test system: Human immunodeficiency virus 1; experiment: Antiviral activity against HIV1 3B infected in human MT4 cells assessed as reduction in p24 production at 20 uM administered at onset of infection measured 8 hrs post-infection by ELISA; type: functional, organism-based
[30] = test system: Human immunodeficiency virus 1; experiment: Antiviral activity against HIV1 3B infected in human MT4 cells assessed as reduction in p24 production at 20 uM incubated for 1 hr prior to viral infection followed by compound washout and measured 8 hrs post-infection by ELISA; type: functional, organism-based
[31] = biological target: Envelope glycoprotein gp160 (Human immunodeficiency virus 1, UniProt Q6QLK5); experiment: (§4) Inhibition of biotinylated-heparin binding to recombinant HIV1 3B gp120 by SPR analysis
Envelope glycoprotein gp160, sequence (Q6QLK5 whole entry): as the sequence (Q6QLK5 1-814) above
In short: (§5)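 SPR at 25 °C in PBS with 5% DMSO, 0.005% Tween20, pH 7.4. Minimally biotinylated heparin captured (880 RU) on streptavidin chip. Recombinant HIV-1 IIIB gp120 (10 nM) alone or premixed with a compound concentration range injected 2 min at 10 μl/min; regenerated with 1 M NaCl/10 mM NaOH. Double-referenced; RU converted to % inhibition vs gp120 alone; nonlinear fit, three experiments.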

[32] = biological target: Envelope glycoprotein gp160 (Human immunodeficiency virus 1) (UniProt Q6QLK5); experiment: as §4; in short: as §5

SMILES | selectivity ratio [2] | EC50 [3] | EC90 [3] | selectivity ratio [5] | EC50 [6] | EC50 [7] | EC50 [8] | EC50 [9] | Activity [10] | Activity [11] | CC50 at 120 h [12] | Activity [13] | Activity [14] | Activity [15] | Activity [16] | selectivity ratio [17] | EC50 [18] | EC50 [19] | Activity [22] | EC50 [23] | further results
CCOC(=O)c1ccc(OCCC2CCN(c3ccc(C)nn3)CC2)cc1 [PIRODAVIR] | > 333 | 300 nM | 600 nM |  |  |  |  |  |  |  |  |  |  |  |  |  |  |  |  |  | Activity [1]: 100%; Activity [4]: 100%
O=C(CCC(CCC(=O)N[C@H](Cc1c[nH]c2ccccc12)C(=O)O)(CCC(=O)N[C@H](Cc1c[nH]c2ccccc12)C(=O)O)NC(=O)CCOCC(COCCC(=O)NC(CCC(=O)N[C@H](Cc1c[nH]c2ccccc12)C(=O)O)(CCC(=O)N[C@H](Cc1c[nH]c2ccccc12)C(=O)O)CCC(=O)N[C@H](Cc1c[nH]c2ccccc12)C(=O)O)(COCCC(=O)NC(CCC(=O)N[C@H](Cc1c[nH]c2ccccc12)C(=O)O)(CCC(=O)N[C@H](Cc1c[nH]c2ccccc12)C(=O)O)CCC(=O)N[C@H](Cc1c[nH]c2ccccc12)C(=O)O)COCCC(=O)NC(CCC(=O)N[C@H](Cc1c[nH]c2ccccc12)C(=O)O)(CCC(=O)N[C@H](Cc1c[nH]c2ccccc12)C(=O)O)CCC(=O)N[C@H](Cc1c[nH]c2ccccc12)C(=O)O)N[C@H](Cc1c[nH]c2ccccc12)C(=O)O |  | 280 to 300 nM | 500 nM | > 43 | 0.2 nM | 0.2 nM | 2300 nM | 1.1 nM | Non-Toxic | Non-Toxic | > 100000 nM | 100% | 100% | 100% | 100% | > 43 | 1990 nM | 4710 nM | 100% | 6600 nM | EC50 [20]: 0.4 nM; EC50 [21]: 8930 nM
O=C(CCOCC(COCCC(=O)NC(Cc1c(-c2cccc(C(=O)O)c2)[nH]c2ccccc12)C(=O)O)(COCCC(=O)NC(Cc1c(-c2cccc(C(=O)O)c2)[nH]c2ccccc12)C(=O)O)COCCC(=O)NC(Cc1c(-c2cccc(C(=O)O)c2)[nH]c2ccccc12)C(=O)O)NC(Cc1c(-c2cccc(C(=O)O)c2)[nH]c2ccccc12)C(=O)O (stereo not drawn) | > 336 | 175 to 190 nM | 300 nM | > 50 | 18 nM | 2 nM | 2000 nM | 7.3 nM | Non-Toxic | Non-Toxic | > 100000 nM | 100% | 100% | 100% | 100% | > 50 |  |  | 100% | 760 nM | Ratio EC50 [24]: 4; Ratio EC50 [25]: 88; EC50 [20]: 52 nM
Cc1cn([C@H]2C[C@H](N=[N+]=[N-])[C@@H](CO)O2)c(=O)[nH]c1=O |  |  |  |  |  |  |  |  |  |  |  |  |  |  |  |  |  |  |  |  | inhibition [26]: Active
O=C(CCOCC(COCCC(=O)NC(Cc1c(-c2cc(C(=O)O)cc(C(=O)O)c2)[nH]c2ccccc12)C(=O)O)(COCCC(=O)NC(Cc1c(-c2cc(C(=O)O)cc(C(=O)O)c2)[nH]c2ccccc12)C(=O)O)COCCC(=O)NC(Cc1c(-c2cc(C(=O)O)cc(C(=O)O)c2)[nH]c2ccccc12)C(=O)O)NC(Cc1c(-c2cc(C(=O)O)cc(C(=O)O)c2)[nH]c2ccccc12)C(=O)O (stereo not drawn) |  | 40 to 109 nM | 160 nM |  |  |  |  |  | Non-Toxic | Non-Toxic | > 100000 nM | 100% | 100% | 100% | 100% |  | 900 nM | 200 nM | 100% | 20 nM | Activity [27]: Active; Activity [28]: Dose-dependent effect; Activity [29]: Active; EC50 [21]: 300 nM; Activity [30]: Active; IC50 [31]: 211 nM; inhibition [32]: Dose-dependent effect
